Assay results published in ChEMBL document CHEMBL4706651, “Peripheral Selective Oxadiazolylphenyl Alanine Derivatives as Tryptophan Hydroxylase 1 Inhibitors for Obesity and Fatty Liver Disease” (J Med Chem, 2021).
Calls of active or inactive are those of the source.

Tests used:
Assay type in all cases: functional, organism-based
Mus musculus [1] = experiment: Anti-obesity activity in C57BL/6J mouse model of diet-induced obesity assessed as induction of thermogenic activity by measuring increase in Ucp1 mRNA expression in BAT at 10 mg/kg, ip dosed daily for 8 weeks by RT-PCR analysis
Outline: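 C57BL/6J mice fed a 60% fat-calorie diet from 12 weeks of age, dosed ip daily for eight weeks. For Ucp1 mRNA, total RNA was extracted from BAT or iWAT with TRIzol and analysed by quantitative RT-PCR as relative expression. UCP1 protein was detected by immunohistochemistry on five-micron paraffin sections. n = 5/group.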

Mus musculus [2] = experiment: Anti-obesity activity in C57BL/6J mouse model of diet-induced obesity assessed as increase in multilocular adipocytes at 10 mg/kg, ip dosed daily for 8 weeks by H and E staining based histological analysis
Outline: (§1)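 C57BL/6J mice, 12 weeks old, given daily ip vehicle or drug during 8 weeks of high-fat diet (60% fat calories). Sacrificed after 6 h fasting. Five-micron paraffin sections of eWAT, iWAT and BAT were deparaffinized and stained with H&E. Crown-like structures, adipocyte size, lipid droplets and multilocular cells were assessed. Scale bar 100 μm.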

Mus musculus [3] = experiment: Anti-obesity activity in C57BL/6J mouse model of diet-induced obesity assessed as reduction in adipocyte size in iWAT at 10 mg/kg, ip dosed daily for 8 weeks by H and E staining based histological analysis; outline: as §1
Mus musculus [4] = experiment: Anti-obesity activity in C57BL/6J mouse model of diet-induced obesity assessed as reduction in adipose tissue inflammation at 10 mg/kg, ip dosed daily for 8 weeks by H and E staining based histological analysis; outline: as §1

Measured: Activity

COc1ccc(-c2nc(-c3ccc(C[C@H](N)C(=O)O)cc3)no2)cc1-c1ccc(O)cc1.Cl
active: Mus musculus [1] | Mus musculus [2] | Mus musculus [3] | Mus musculus [4]
